Source: ChEMBL document CHEMBL1157586 (Bioorg Med Chem, 2010)
Calls of active or inactive are those of the source. The rule behind the calls is not given here.

Columns and labels:
[1] = test system: A2780; test: Antitumor activity against human A2780 cells xenografted in iv dosed BALB/c nu/nu mouse assessed as inhibition of tumor growth administered QD for 10 consecutive days measured every 3 days post last dose; assay type: functional, organism-based
Summary of the method: (§1)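 Human tumor xenografts (A2780 ovarian, HCT-116 colon, BX-PC3 pancreatic) in mice. Compound dissolved in 5% dextrose and given iv once daily for 10 consecutive days; A2780 curves show dosing from day 8. Doses were 10, 20 and 30 mg/kg for A2780, and 10 and 20 mg/kg for HCT-116 and BX-PC3. Controls received vehicle. Tumor growth inhibition taken at end of treatment; body weight tracked.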

[2] = test system: A2780; test: Cell cycle arrest in human A2780 cells assessed as accumulation at G0/G1 phase at 3 uM after 24 hrs by FACS analysis; assay type: functional
Summary of the method: (§2)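 A2780 cells (ECACC) seeded at 25000 cells/cm² in RPMI 1640, pH 7.4, with 10% FBS, 2 mM L-glutamine and penicillin–streptomycin, at 37 °C in 5% CO₂. After 24 h, treated for 24 h at 1 and 3 µM. Floating and trypsinised adherent cells pooled, PBS-washed, and DNA content analysed by flow cytometry.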

[3] = test system: A2780; test: Cell cycle arrest in human A2780 cells assessed as accumulation at S phase at 3 uM after 24 hrs by FACS analysis; assay type: functional; summary of the method: as §2
[4] = test system: PC-3; test: Antiproliferative activity against human PC3 cells after 72 hrs by SRB assay; assay type: functional, cell-based; conditions: PC-3, 72 h
[5] = test system: HCT-116; test: Antitumor activity against human HCT116 cells xenografted in BALB/c nu/nu mouse assessed as inhibition of tumor growth at 20 mg/kg, iv QD for 10 consecutive days measured every 3 days post last dose; assay type: functional; conditions: HCT-116, read-out: INH; summary of the method: as §1
[6] = Inhibition of PDGFR by scintillation proximity assay
[7] = test system: DU-145; test: Antiproliferative activity against human DU145 cells after 72 hrs by SRB assay; assay type: functional, cell-based; conditions: DU-145, 72 h
[8] = test system: BXPC-3; test: Antiproliferative activity against human BxPC3 cells after 72 hrs by SRB assay; assay type: functional, cell-based; conditions: BXPC-3, 72 h
[9] = Inhibition of CK2 by scintillation proximity assay
[10] = test system: A2780; test: Inhibition of cellular DNA synthesis in human A2780 cells assessed as BrdU incorporation into nuclear DNA at 1 uM after 24 hrs by Hoechst 33342 staining-based microscopic analysis; assay type: functional; parameters: scale not given: the % may be the effect or the level left
Summary of the method: (§3)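 A2780 human ovarian adenocarcinoma cells were seeded at 25000 cells/cm² in RPMI 1640 pH 7.4 with 10% FBS, 2 mM L-glutamine and penicillin–streptomycin. They were kept at 37 °C in 5% CO₂. After 24 h they were exposed to compound for 24 h. Floating and adherent cells were harvested with trypsin/EDTA, washed in PBS, and split for flow cytometry, immunoblot and BrdU incorporation.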

[11] = Inhibition of STK2 by scintillation proximity assay
[12] = test system: A2780; test: Inhibition of cellular DNA synthesis in human A2780 cells assessed as BrdU incorporation into nuclear DNA at 3 uM after 24 hrs by Hoechst 33342 staining-based microscopic analysis; assay type: functional; parameters: scale not given: the % may be the effect or the level left; summary of the method: as §3
[13] = test system: A2780; test: Antiproliferative activity against human A2780 cells after 72 hrs by CellTiter-Glo luminescence assay; conditions: A2780, 72 h
[14] = Inhibition of SULU1 by scintillation proximity assay
[15] = test system: A2780; test: Cell cycle arrest in human A2780 cells assessed as accumulation at G2/M phase at 1 uM after 24 hrs by FACS analysis; assay type: functional; summary of the method: as §2
[16] = test system: MCF7; test: Antiproliferative activity against human MCF7 cells after 72 hrs by SRB assay; assay type: functional, cell-based; conditions: MCF7, 72 h
[17] = Antiproliferative activity against human C-433 cells after 72 hrs by SRB assay; assay type: functional, cell-based; conditions: C-433, 72 h
[18] = molecular target: T1, Cyclin-dependent kinase (Homo sapiens) (UniProt P06493+P11802+P24941+Q00535+Q00534+P50613+Q00526+Q00536+Q07002+P49336+Q00537+P21127+Q96Q40+Q9BWU1+O94921+P50750+Q15131+Q14004+Q8IZL9+Q9NYV4); test: Inhibition of CDK in human A2780 cells assessed as accumulation of hypophosphorylated form of retinoblastoma protein at 1 uM by immunohistochemistry; assay type: cell-based
[19] = test system: A2780; test: Cell cycle arrest in human A2780 cells assessed as accumulation at G2/M phase at 3 uM after 24 hrs by FACS analysis; assay type: functional; summary of the method: as §2
[20] = test system: HCT-116; test: Antiproliferative activity against human HCT116 cells after 72 hrs by SRB assay; assay type: functional, cell-based; conditions: HCT-116, 72 h
[21] = test system: BXPC-3; test: Antitumor activity against human BxPC3 cells xenografted in BALB/c nu/nu mouse assessed as inhibition of tumor growth at 20 mg/kg, iv QD for 10 consecutive days measured every 3 days post last dose; assay type: functional; summary of the method: as §1
[22] = test system: A2780; test: Antitumor activity against human A2780 cells xenografted in BALB/c nu/nu mouse assessed as inhibition of tumor growth at 30 mg/kg, iv QD for 10 consecutive days measured every 3 days post last dose; assay type: functional; summary of the method: as §1
[23] = test system: A2780; test: Cell cycle arrest in human A2780 cells assessed as accumulation at S phase at 1 uM after 24 hrs by FACS analysis; assay type: functional; summary of the method: as §2
[24] = molecular target: T1, Cyclin-dependent kinase (Homo sapiens); test: Inhibition of CDK in human A2780 cells assessed as accumulation of hypophosphorylated form of retinoblastoma protein at 3 uM by immunohistochemistry; assay type: cell-based
[25] = molecular target: T1, Cyclin-dependent kinase (Homo sapiens); test: Inhibition of CDK in human A2780 cells assessed as reduction of hyperphosphorylated form of retinoblastoma protein at 1 uM by immunohistochemistry; assay type: cell-based
[26] = test system: HCT-116; test: Antitumor activity against human HCT116 cells xenografted in iv dosed BALB/c nu/nu mouse assessed as inhibition of tumor growth administered QD for 10 consecutive days measured every 3 days post last dose; assay type: functional, organism-based; summary of the method: as §1
[27] = test system: COLO 205; test: Antiproliferative activity against human COLO205 cells after 72 hrs by SRB assay; assay type: functional, cell-based; conditions: COLO 205, 72 h
[28] = test system: Mus musculus; test: Inhibition of CDK in human A2780 cells xenografted in iv dosed BALB/c nu/nu mouse assessed as reduction of hyperphosphorylated form of retinoblastoma protein at 30 mg/kg, iv for 5 days by immunohistochemistry; assay type: functional, organism-based; parameters: dose 30 mg/kg
Summary of the method: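 Mice bearing A2780 xenografts given 30 mg/kg iv for 5 days; vehicle controls. Tumors analysed by immunohistochemistry for BrdU and phospho-pRb positive cells. For BrdU, sections were denatured and pretreated with 4 N HCl and proteinase K, then stained with the Dako ARK kit and counterstained with hematoxylin. Automated quantitative image analysis done by two observers.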

[29] = test system: A2780; test: Antitumor activity against human A2780 cells xenografted in iv dosed BALB/c nu/nu mouse assessed as reduction of BrdU incorporation into cellular DNA at 30 mg/kg, iv for 5 days by immunohistochemistry
[30] = molecular target: T1, Cyclin-dependent kinase (Homo sapiens); test: Inhibition of CDK in human A2780 cells assessed as reduction of hyperphosphorylated form of retinoblastoma protein at 3 uM by immunohistochemistry; assay type: cell-based
[31] = test system: A2780; test: Cell cycle arrest in human A2780 cells assessed as accumulation at sub-G1 phase at 3 uM after 24 hrs by FACS analysis; assay type: functional; summary of the method: as §2
[32] = Inhibition of NIM by scintillation proximity assay
[33] = test system: A-375; test: Antiproliferative activity against human A375 cells after 72 hrs by SRB assay; assay type: functional, cell-based; conditions: A-375, 72 h
[34] = test system: A2780; test: Cell cycle arrest in human A2780 cells assessed as accumulation at G0/G1 phase at 1 uM after 24 hrs by FACS analysis; assay type: functional; summary of the method: as §2

## CC(C)CC(=O)Nc1n[nH]c2c1CN(C(=O)C1CCN(C)CC1)C2(C)C [PHA-793887]
[1]
  Activity: Dose-dependent effect
[2]
  Activity: -11%
[3]
  Activity: -48%
[4]
  IC50: 0.601 µM
[5]
  inhibition in vivo at 20 mg/kg: 81%
[6]
  IC50: > 10 µM
[7]
  IC50: 0.303 µM
[8]
  IC50: 3.44 µM
[9]
  IC50: > 10 µM
[10]
  Activity: -85%
[11]
  IC50: > 10 µM
[12]
  Activity: -100%
[13]
  IC50: 0.09 µM
[14]
  IC50: > 10 µM
[15]
  Activity: 62%
[16]
  IC50: 1.28 µM
[17]
  IC50: 0.285 µM
[18]
  Activity: Active
[19]
  Activity: 263%
[20]
  IC50: 0.163 µM
[21]
  inhibition in vivo at 20 mg/kg: 84%
[22]
  inhibition in vivo at 30 mg/kg: 76%
[23]
  Activity: -76%
[24]
  Activity: Active
[25]
  Activity: Active
[26]
  Activity: Dose-dependent effect
[27]
  IC50: 0.188 µM
[28]
  Activity: Active
[29]
  Activity: Active
[30]
  Activity: Active
[31]
  Activity: 26.2%
[32]
  IC50: > 10 µM
[33]
  IC50: 0.396 µM
[34]
  Activity: 25%
